From publication PMC10864903 (Heliyon, 2024)
In brackets after ≈: the same amount, converted by molar mass.

Legend:
[1] = tested on: MTCC-739 (Escherichia coli); experiment: Agar-disc diffusion, E. coli; assay type: cell-based; settings: MTCC739, read-out: Diameter of Growth Inhibition Zone, E. coli
[2] = tested on: MTCC-2453 (Pseudomonas aeruginosa); experiment: Agar-disc diffusion, P. aeruginosa; assay type: cell-based; settings: MTCC2453, read-out: Diameter of Growth Inhibition Zone, P. aeruginosa
[3] = tested on: recultured (Enterobacter aerogenes); experiment: Agar-disc diffusion, E. aerogenes; assay type: cell-based; settings: Klebsiella aerogenes, read-out: Diameter of Growth Inhibition Zone, E. aerogenes
[4] = tested on: MTCC-96 (Staphylococcus aureus); experiment: Agar-disc diffusion, S. aureus; assay type: cell-based; settings: MTCC96, read-out: Diameter of Growth Inhibition Zone, S. aureus
[5] = tested on: MTCC-1306 (Bacillus cereus); experiment: Agar-disc diffusion, B. cereus; assay type: cell-based; settings: MTCC1306, read-out: Diameter of Growth Inhibition Zone, B. cereus
[6] = tested on: E. coli; experiment: Minimal inhibitory concentration, E. coli; assay type: cell-based; settings: Escherichia coli, read-out: Minimal Inhibitory Concentration (MIC), E. coli
[7] = tested on: P. aeruginosa; experiment: Minimal inhibitory concentration, P. aeruginosa; assay type: cell-based; settings: Pseudomonas aeruginosa, read-out: Minimal Inhibitory Concentration (MIC), P. aeruginosa
How it was run: (§1)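 Agar disc diffusion against bacterial strains, following a previously reported method. Strains were P. aeruginosa MTCC-2453 and S. aureus MTCC-96. Test compounds were anthraquinone-linked coumarins. MIC was reported in µg/mL.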

[8] = tested on: S. aureus; experiment: Minimal inhibitory concentration, S. aureus; assay type: cell-based; settings: Staphylococcus aureus, read-out: Minimal Inhibitory Concentration (MIC), S. aureus
How it was run: as §1

[9] = tested on: B. cereus; experiment: Minimal inhibitory concentration, B. cereus; assay type: cell-based; settings: Bacillus cereus, read-out: Minimal Inhibitory Concentration (MIC), B. cereus
[10] = tested on: Tyrosinase from mushrooms; experiment: Mushroom tyrosinase inhibition, L-dopa as substrate; assay type: biochemical; settings: mean ± SD of three experiments

MIC [6] [µg/mL]	MIC [7] [µg/mL]	MIC [8] [µg/mL]	MIC [9] [µg/mL]	Tyrosinase inhibitory activity (%) at 25 μg/mL ([10]; 25 μg/mL) [%]	Tyrosinase inhibitory activity (%) at 50 μg/mL ([10]; 50 μg/mL) [%]	Tyrosinase inhibitory activity (%) at 100 μg/mL ([10]; 100 μg/mL) [%]	Structure (SMILES)	zone of inhibition at 100 µg/disc [1] [mm]	zone of inhibition at 100 µg/disc [2] [mm]	zone of inhibition at 100 µg/disc [3] [mm]	zone of inhibition at 100 µg/disc [4] [mm]	zone of inhibition at 100 µg/disc [5] [mm]
0.5 (≈ 1.51 µM)	1 (≈ 3.02 µM)	1 (≈ 3.02 µM)	2 (≈ 6.04 µM)				O=C(O)c1cn(C2CC2)c2cc(N3CCNCC3)c(F)cc2c1=O [Ciprofloxacin, ciprofloxacin]	27	26	30	25	22
				55.67 ± 0.12	68.62 ± 0.32	85.54 ± 0.23	O=c1cc(CO)occ1O [Kojic acid, kojic acid]					
